Results from article PMC4291883 (Asian Journal of Andrology, 2014).
Entries after “also recorded” stand apart in the source; their conditions may differ. Residues, ends and D or L forms follow the SMILES beside them.

What was measured:
rat thoracic aorta = molecular target: T1, rat thoracic aorta (Rattus norvegicus, UniProt P49684); details: comparison of U-II, P5U and UPG84
T1 sequence (P49684 1-386): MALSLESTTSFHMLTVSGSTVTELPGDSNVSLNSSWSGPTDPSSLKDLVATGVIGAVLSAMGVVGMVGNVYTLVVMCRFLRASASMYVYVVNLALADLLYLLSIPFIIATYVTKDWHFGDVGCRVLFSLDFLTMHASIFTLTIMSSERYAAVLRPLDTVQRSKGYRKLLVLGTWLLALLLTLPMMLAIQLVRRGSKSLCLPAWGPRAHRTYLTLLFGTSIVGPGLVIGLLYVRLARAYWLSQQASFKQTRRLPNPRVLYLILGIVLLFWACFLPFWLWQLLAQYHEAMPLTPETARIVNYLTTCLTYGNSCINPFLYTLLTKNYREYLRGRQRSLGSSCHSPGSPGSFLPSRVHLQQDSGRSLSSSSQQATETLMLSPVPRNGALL
How it was run: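 Thoracic aorta from male Wistar rats (200–250 g) killed under anaesthesia was cut helically into two parallel strips and the endothelium rubbed off. Strips were held in bicarbonate salt solution at 37°C gassed with 95% O2/5% CO2, 5 mN load, isotonic recording. After 60 min equilibration they were checked with noradrenaline 1 μmol l−1 and re-equilibrated 60 min. Cumulative concentration-response curves were fitted by sigmoidal regression; EC50 expressed as pD2 (−log EC50).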

[1] = tested on: intracavernous pressure in anesthetized rats; test: Monitoring of intracavernous pressure; format: in vivo, male Wistar rats; details: for ICP effect compared with U-II and/or P5U (in words): comparison between the peptides; for effect on ICP / penile erection (in words): lowest dose
How it was run: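 Male Wistar rats (200–250 g) under i.p. urethane (1 g kg−1); carotid catheter records systemic pressure; 26-gauge needle through right crus into the cavernosal space records ICP; injections via the other crus. Test compound given at 0.03, 0.1, 0.3 and 1 nmol in 50 μl saline, next dose ≥5 min after return to baseline; ACh 5 nmol ends each run. Read-outs are ΔICP (mmHg) and AUC (mmHg × s); mean ± s.e.m., 5–7 experiments; ANOVA with Bonferroni post-test.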

[2] = tested on: intracavernous pressure in rats; details: intracavernous administration in rats; cited from earlier work
[3] = tested on: human corpus cavernosum strips; details: cited from earlier work
vascular smooth muscle = details: cited from earlier work

| SMILES | agonist activity / potency (in words) (rat thoracic aorta) | increase in ICP, area under the curve ([1]; 0.1 nmol intracavernous, 50 μl saline, urethane anesthesia, mean ± s.e.m., n = 7) [mmHg × s] | ICP effect compared with U-II 0.3 nmol (in words) ([1]; 0.1 nmol intracavernous, compared with U-II at 0.3 nmol per rat) | ICP effect compared with U-II and/or P5U (in words) ([1]; 0.03–1 nmol intracavernous) | delta of increase in ICP (in words) ([1]; 0.03–1 nmol intracavernous, delta in mmHg) | effect on ICP (in words) ([1]; doses of 0.1, 0.3 and 1 nmol intracavernous) | effect on ICP / penile erection (in words) ([1]; 0.03 nmol intracavernous) | ICP increase (in words) [2] | relaxation of human corpus cavernosum (in words) [3] | vasoconstrictor potency (in words) (vascular smooth muscle) | ICP effect (in words) ([1]; 0.1 nmol intracavernous) | ICP effect compared with P5U 1 nmol (in words) ([1]; 0.03 nmol intracavernous, compared with P5U at 1 nmol) | ICP effect compared with highest dose of U-II, 1 nmol (in words) ([1]; 0.03 nmol intracavernous, compared with U-II at 1 nmol) |
| --- | --- | --- | --- | --- | --- | --- | --- | --- | --- | --- | --- | --- | --- |
| CC(C)[C@H](NC(=O)[C@@H]1CSSC(C)(C)[C@H](NC(=O)[C@@H](N)CC(=O)O)C(=O)N[C@@H](Cc2ccccc2)C(=O)N[C@@H](Cc2c[nH]c3ccccc23)C(=O)N[C@@H](CCCCN)C(=O)N[C@@H](Cc2ccc(O)cc2)C(=O)N1)C(=O)O [P5U, H-Asp-c[Pen-Phe-Trp-Lys-Tyr-Cys]-Val-OH] (HELM PEPTIDE1{D.[Pen].F.W.K.Y.C.V}$PEPTIDE1,PEPTIDE1,2:R3-7:R3$$$V2.0) | higher activity (pD2) when compared to the endogenous ligand U-II | 73.95 ± 7.312 | comparable to the effect elicited by U-II at a dose of 0.3 nmol; also recorded: not statistically different from the effect elicited by U-II at a dose of 0.3 nmol per rat | elicited a significant increase in ICP as compared to U-II | displays the same profile of the area under the curve | significantly raises ICP | did not affect the ICP | – | – | – | – | – | – |
| CC(C)[C@H](NC(=O)[C@@H]1CSSC[C@H](NC(=O)[C@H](CC(=O)O)NC(=O)[C@@H]2CCCN2C(=O)[C@@H](NC(=O)[C@@H](N)CCC(=O)O)[C@@H](C)O)C(=O)N[C@@H](Cc2ccccc2)C(=O)N[C@@H](Cc2c[nH]c3ccccc23)C(=O)N[C@@H](CCCCN)C(=O)N[C@@H](Cc2ccc(O)cc2)C(=O)N1)C(=O)O [U-II, H-Glu-Thr-Pro-Asp-c[Cys-Phe-Trp-Lys-Tyr-Cys]-Val-OH] | – | – | – | – | – | – | – | dose-dependent increase in intracavernous pressure (ICP) | relaxes human corpus cavernosum strips in endothelium-and NO-dependent manner | most potent vasoconstrictor compound identified | already detectable | – | – |
| CC(C)[C@H](NC(=O)[C@@H]1CSSC(C)(C)[C@H](NC(=O)[C@@H](N)CC(=O)O)C(=O)N[C@@H](Cc2ccccc2)C(=O)N[C@H](Cc2c[nH]c3ccccc23)C(=O)N[C@@H](CCCN)C(=O)N[C@@H](Cc2ccc(N)cc2)C(=O)N1)C(=O)O [UPG84, H-Asp-c[Pen-Phe-DTrp-Orn-(pNH2) Phe-Cys]-Val-OH] (HELM PEPTIDE1{D.[Pen].F.[dW].[Orn].[Nc1ccc(C[C@H](N[*:1])C(=O)[*:2])cc1].C.V}$PEPTIDE1,PEPTIDE1,2:R3-7:R3$$$V2.0) | showed the highest activity compared with the endogenous ligand, U-II, or P5U; also recorded: more potent than U-II or P5U | – | – | caused a significant increase in ICP compared to the endogenous ligand, U-II, and to P5U; also recorded: even more effective than P5U | – | – | induced a prominent penile erection in rat; also recorded: elicited a marked increase in ICP, expressed as area, compared with vehicle | – | – | – | – | comparable to the penile erection induced by P5U at the dose of 1 nmol | showed an effect similar to the highest dose of U-II (1 nmol); also recorded: comparable profile to that elicited by the highest dose of U-II (1 nmol); also recorded: comparable to the highest tested dose of U-II (1 nmol) |
